Laboratory results published in PubChem BioAssay.
Values without a mark were called inactive. Results filed as inconclusive are left out. Activity calls are given as the source filed them.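 The calls were made as follows, unless noted: active = cell viability at or below a set limit in both duplicate runs, the limit being the all-compound median minus 4 SD (cut at about 23% in these data, passing the limit was not always enough); inconclusive = no clear call, values can overlap the other calls; inactive = the rest.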

Tests used:
[1] = OD615 S. cerevisiae growth inhibition, permissive medium, pilot counter-assay, permissive growth control for S. cerevisiae lifespan shortening project (AID 705;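 active = growth inhibition above 25% in both replicates, a cutoff set 3 SD above the mean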); details: OD615, 24 h, at 10 µM, active compounds read high
How it was run: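 System: Engineered DeaD yeast | Buffer or medium: SC raffinose/galactose permissive medium | Incubation: Cells pre-grown 4 h, then 24 h compound exposure, 30 °C humidified | Measured by: Absorbance (optical density) at 615 nm | Read-out: Reduction in yeast growth (OD615)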

[2] = Restrictive medium S. cerevisiae growth inhibition, OD615, pilot screen of yeast lifespan reduction project, restrictive growth control (AID 706;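 active = growth inhibition above a set limit, 3 SD over mean compound inhibition, in both replicates, cut at about 43% in these data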;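 also: modified DeaD lifespan yeast strain shifted to restrictive glucose medium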); details: OD615, 48 h, at 10 µM, active compounds read high
How it was run: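 Material: modified S. cerevisiae; Medium: glucose-based CSMM-D restrictive medium; Compound dosing: one concentration, 10 µM final, 0.25% DMSO; Incubation: 48 h compound exposure at 30 °C; Measured by: OD615.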

[3] = viability gain of MRP-1-high H69AR cells under doxorubicin, pilot screen, MRP-1 activator project, CellTiter-Glo, duplicate (AID 807;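 active = viability increase at or above a cutoff of the median across tested compounds plus 3 SD, cut at about 8.5% in these data, passing the limit was not always enough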;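 also: compound pretreatment 18-22 h then 72 h combined with doxorubicin; 0% = doxorubicin alone and 100% = vehicle without doxorubicin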); details: H69AR viability with doxorubicin, CellTiter-Glo luminescence; at 10 µM; active compounds read high
[4] = growth suppression of beta-catenin knockout HCT116, pilot screen, human colon tumor cells (AID 823); details: CellTiter-Glo, 60 h, at 10 µM, active compounds read low;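 also: 0% = wells killed by 20 µM Hyamine and 100% = untreated DMSO cell wells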
[5] = growth suppression of PTEN-deleted HCT116, pilot screen, cell-based, HCT116 clonal line, CellTiter-Glo (AID 824;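 active = viability at or below 27.92% in each of two runs, the all-compound median minus 4 SD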;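 also: 0% = 20 µM Hyamine control and 100% = vehicle cell control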); details: 60 h, at 10 µM, active compounds read low
[6] = inhibitors of the yeast RAM network, pilot screen, dse1pr::URA3 reporter, 5-FOA selection (AID 869;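 active = inhibition over a set limit, the all-compound mean plus 3 SD, in both replicate runs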;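 also: 0% = DMSO wells with no growth and 100% = 10 µM 1-NA-PP1 with full growth; RAM network block rescues cells from 5-FOA so hits raise OD615 growth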); details: S. cerevisiae dse1pr::URA3 5-FOA growth, OD615, 2 d; at 10 µM; active compounds read high; strain carries analog-sensitive mutant Cbk1 kinase
[7] = RAM signaling pathway blockade in yeast – S. cerevisiae, Pdr1DBD-CYC8 efflux-inhibited sensitized strain, primary screen (AID 1298;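 active = RAM network inhibition above 8.4% in each of two replicates, 3 SD over the compound average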;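 also: 0% = DMSO untreated cells without growth and 100% = 10 µM 1-NA-PP1 full growth; higher means more yeast growth rescued from 5-FOA killing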); details: S. cerevisiae cbk1-as DSE1-URA3 strain, 5-FOA growth OD615, 2 d; at 50 µM; active compounds read high

SMILES: COCCN1Cc2cccc(C(=O)NCc3ccccn3)c2C1=O
- growth inhibition [1]: -2.71%
- growth inhibition [2]: -0.385%
- viability increase [3]: -0.59%
- viability [4]: 103%
- viability [5]: 110%
- inhibition [6]: 0%
- RAM network inhibition [7]: 1.61%

SMILES: COc1ccc(-n2nc3c(c2NC(=O)C24CC5CC(CC(C5)C2)C4)CS(=O)C3)cc1 (stereo unspecified)
- growth inhibition [1]: 1.36%
- growth inhibition [2]: 9.3%
- viability increase [3]: -0.78%
- viability [4]: 97.2%
- viability [5]: 93.5%
- inhibition [6]: -0.08%
- RAM network inhibition [7]: -1.31%

SMILES: COc1ccc(O)c(-c2[nH]ncc2C(=O)c2ccccc2C)c1
- growth inhibition [1]: -7.88%
- growth inhibition [2]: -5.12%
- viability increase [3]: -0.59%
- viability [4]: 100%
- viability [5]: 98.5%
- inhibition [6]: -0.045%
- RAM network inhibition [7]: -0.67%

SMILES: COC(=O)c1ccc2c(c1)NC(=O)C1CCCN21 (stereo unspecified)
- growth inhibition [1]: 7.72%
- growth inhibition [2]: 12.4%
- viability increase [3]: -0.72%
- viability [4]: 91.2%
- viability [5]: 89.8%
- inhibition [6]: 0.305%
- RAM network inhibition [7]: -1.29%

SMILES: Cc1c(Br)cc(C(=O)N2CCCC2)c(C)c1C
- growth inhibition [1]: -12.7%
- growth inhibition [2]: -11.1%
- viability increase [3]: -2.86%
- viability [4]: 102%
- viability [5]: 98.9%
- inhibition [6]: 0.205%
- RAM network inhibition [7]: 3.08%

SMILES: Cc1ccc(C(C)C)c(OCc2nc(-c3nonc3N)no2)c1
- growth inhibition [1]: -13%
- growth inhibition [2]: -14.4%
- viability increase [3]: 8.48% (active)
- viability [4]: 88.3%
- viability [5]: 81.2%
- inhibition [6]: 1.71%
- RAM network inhibition [7]: 3.09%

SMILES: CCC(C)NC(=O)c1ccc(NC(=O)C2CCCO2)cc1 (stereo unspecified)
- growth inhibition [1]: -6.02%
- growth inhibition [2]: -6.03%
- viability increase [3]: 3.38%
- viability [4]: 100%
- viability [5]: 100%
- inhibition [6]: 4.56%
- RAM network inhibition [7]: 1.78%

SMILES: N#Cc1ccc(OCCN2C(=O)NC3(CCSC3)C2=O)cc1 (stereo unspecified)
- growth inhibition [1]: -2.65%
- growth inhibition [2]: -19%
- viability increase [3]: -1.88%
- viability [4]: 101%
- viability [5]: 94.4%
- inhibition [6]: 0.975%
- RAM network inhibition [7]: 0.56%

SMILES: O=S(=O)(NCC(c1cccnc1)N1CCN(c2ccc(F)cc2)CC1)c1ccc(F)cc1 (stereo unspecified)
- growth inhibition [1]: -0.55%
- growth inhibition [2]: -0.65%
- viability increase [3]: -2.52%
- viability [4]: 87.4%
- viability [5]: 84.5%
- inhibition [6]: 4.02%
- RAM network inhibition [7]: 4.9%

SMILES: COc1ccc(NC(=O)CCCC2=NS(=O)(=O)c3ccccc3N2)cc1
- growth inhibition [1]: -8.46%
- growth inhibition [2]: -7.47%
- viability increase [3]: -3.01%
- viability [4]: 103%
- viability [5]: 99.3%
- inhibition [6]: 1.23%
- RAM network inhibition [7]: 3.11%

SMILES: CCOc1ccc(C(=O)CCNC(Cc2cnc[nH]2)C(=O)O)cc1 (stereo unspecified)
- growth inhibition [1]: 5.56%
- growth inhibition [2]: 8.23%
- viability increase [3]: -2.31%
- viability [4]: 95.1%
- viability [5]: 92.7%
- inhibition [6]: 2.15%
- RAM network inhibition [7]: 4.96%

SMILES: CC(=O)C1=C(C)NC(=O)NC1c1ccccc1 (stereo unspecified)
- growth inhibition [1]: -7.36%
- growth inhibition [2]: -18.6%
- viability increase [3]: -2.61%
- viability [4]: 87.3%
- viability [5]: 91.5%
- inhibition [6]: 1.03%
- RAM network inhibition [7]: 5.38%

SMILES: Cn1c(=O)c2c(SC3CCCC3)nc(C3CC3)nc2n(C)c1=O
- growth inhibition [1]: 3.3%
- growth inhibition [2]: -9.07%
- viability increase [3]: 1.43%
- viability [4]: 91%
- viability [5]: 86.3%
- inhibition [6]: 2.54%
- RAM network inhibition [7]: 2.78%

SMILES: CCC(=O)N1CC2(C)CN(C(=O)CC)CC(C)(C1)C2
- growth inhibition [1]: -6.27%
- growth inhibition [2]: -24.9%
- viability increase [3]: -0.75%
- viability [4]: 95.3%
- viability [5]: 97%
- inhibition [6]: 1.59%
- RAM network inhibition [7]: -0.16%

SMILES: CCN1C(=O)c2ccccc2Sc2ccc(C(=O)NCCN3CCOCC3)cc21
- growth inhibition [1]: -6.92%
- growth inhibition [2]: -7.4%
- viability increase [3]: -0.43%
- viability [4]: 110%
- viability [5]: 101%
- inhibition [6]: -0.985%
- RAM network inhibition [7]: 2.02%

SMILES: CN(CC(=O)NCCC1=CCCCC1)S(=O)(=O)c1ccc2c(c1)c(=O)n(C)c(=O)n2C
- growth inhibition [1]: -7.74%
- growth inhibition [2]: -27.4%
- viability increase [3]: -1.64%
- viability [4]: 84.4%
- viability [5]: 76.8%
- inhibition [6]: 2.88%
- RAM network inhibition [7]: 4.5%

SMILES: CCCCN(CC)CCNC(=O)Cn1cnc2sc(C)c(S(=O)(=O)N3CCOCC3)c2c1=O
- growth inhibition [1]: -7.83%
- growth inhibition [2]: 0.72%
- viability increase [3]: -0.05%
- viability [4]: 99.5%
- viability [5]: 98.4%
- inhibition [6]: 2.3%
- RAM network inhibition [7]: 0.78%

SMILES: CC(C)Oc1cc(O)c2c(=O)c(-c3ccc(O)cc3)coc2c1
- growth inhibition [1]: -14.2%
- growth inhibition [2]: -15.1%
- viability increase [3]: -6.33%
- viability [4]: 79.8%
- viability [5]: 64.5%
- inhibition [6]: 0.605%
- RAM network inhibition [7]: -3.3%

SMILES: Nc1ccc2nc(-c3ccc(Cl)cc3)[nH]c2c1
- growth inhibition [1]: -13%
- growth inhibition [2]: -10.7%
- viability increase [3]: -8.6%
- viability [4]: 73.4%
- viability [5]: 75.3%
- inhibition [6]: 0.935%
- RAM network inhibition [7]: 4.58%

SMILES: Cc1cccc(-c2noc(CCc3ccccc3)n2)c1
- growth inhibition [1]: -13.3%
- growth inhibition [2]: -12%
- viability increase [3]: 0.39%
- viability [4]: 102%
- viability [5]: 98.1%
- inhibition [6]: 1.13%
- RAM network inhibition [7]: 2.14%

SMILES: CCOC(=O)C(C)n1cnc2sc3c(c2c1=O)CCC3 (stereo unspecified)
- growth inhibition [1]: -8.5%
- growth inhibition [2]: -7.75%
- viability increase [3]: -1.76%
- viability [4]: 95.7%
- viability [5]: 99.6%
- inhibition [6]: 0.575%
- RAM network inhibition [7]: 1.15%

SMILES: CC1CCCCN1CCNC(=O)c1cc2c(-c3ccccc3F)nn(C)c2s1 (stereo unspecified)
- growth inhibition [1]: -3.09%
- growth inhibition [2]: 0.025%
- viability increase [3]: -6.73%
- viability [4]: 48%
- viability [5]: 59.6%
- inhibition [6]: 0.095%
- RAM network inhibition [7]: 5.89%

SMILES: O=C(CN1CCN(c2ncccn2)CC1)NCCC1=CCCCC1
- growth inhibition [1]: -8.09%
- growth inhibition [2]: -27.1%
- viability increase [3]: -2.15%
- viability [4]: 94%
- viability [5]: 93.7%
- inhibition [6]: 1.9%
- RAM network inhibition [7]: 5.02%

SMILES: CCOC(=O)Cn1c(=O)oc2cc(S(=O)(=O)Nc3cccc(C)c3)ccc21
- growth inhibition [1]: -5.58%
- growth inhibition [2]: -22.1%
- viability increase [3]: -0.66%
- viability [4]: 65.5%
- viability [5]: 79%
- inhibition [6]: 1%
- RAM network inhibition [7]: 2.63%

SMILES: O=C(CCCCCn1c(=O)[nH]c2ccsc2c1=O)N1CCN(C2CCCCC2)CC1
- growth inhibition [1]: -5.63%
- growth inhibition [2]: -0.345%
- viability increase [3]: -1.81%
- viability [4]: 95.3%
- viability [5]: 92.3%
- inhibition [6]: 1.38%
- RAM network inhibition [7]: 3%

SMILES: COc1ccc2ccccc2c1C1CC(=O)N2CN(C3CCCCC3)CSC2=C1C#N (stereo unspecified)
- growth inhibition [1]: 2.87%
- growth inhibition [2]: 25.4%
- viability increase [3]: -4.9%
- viability [4]: 81.3%
- viability [5]: 76.4%
- inhibition [6]: 2.05%
- RAM network inhibition [7]: 4.86%

SMILES: O=C1CC2CS(=O)(=O)CC2N1C1CCCCC1 (stereo unspecified)
- growth inhibition [1]: -8.38%
- growth inhibition [2]: -13.2%
- viability increase [3]: -0.5%
- viability [4]: 107%
- viability [5]: 96%
- inhibition [6]: 0.495%
- RAM network inhibition [7]: 2.85%

SMILES: O=C(O)c1ccccc1C(=O)NCc1ccccc1
- growth inhibition [1]: -7.18%
- growth inhibition [2]: -15.6%
- viability increase [3]: 1.13%
- viability [4]: 99.3%
- viability [5]: 100%
- inhibition [6]: 0.27%
- RAM network inhibition [7]: 1.13%

SMILES: O=C(CCCC(=O)NCC1CCCO1)NCC1CCCO1 (stereo unspecified)
- growth inhibition [1]: -1.28%
- growth inhibition [2]: 7.34%
- viability increase [3]: -1.38%
- viability [4]: 101%
- viability [5]: 101%
- inhibition [6]: 0.185%
- RAM network inhibition [7]: 1.12%

SMILES: CCCC1(C(=O)O)NC(c2ccc(OC)cc2O)C2C(=O)N(c3ccc(OC)cc3)C(=O)C21 (stereo unspecified)
- growth inhibition [1]: -7.46%
- growth inhibition [2]: 1.98%
- viability increase [3]: -0.54%
- viability [4]: 95.8%
- viability [5]: 91.6%
- inhibition [6]: 1.48%
- RAM network inhibition [7]: 2.34%

SMILES: CCC(CC)c1nnc(NC(=O)c2c(-c3ccccc3)noc2C)s1
- growth inhibition [1]: -10.7%
- growth inhibition [2]: 3.94%
- viability increase [3]: -1.44%
- viability [4]: 90.2%
- viability [5]: 93.9%
- inhibition [6]: 0.27%
- RAM network inhibition [7]: 2.57%

SMILES: CCN(Cc1ccccc1)S(=O)(=O)c1ccc(S(=O)(=O)N2CCN(CCC#N)CC2)cc1
- growth inhibition [1]: -8.36%
- growth inhibition [2]: -8.88%
- viability increase [3]: -4.88%
- viability [4]: 90.7%
- viability [5]: 83.9%
- inhibition [6]: 1%
- RAM network inhibition [7]: 5.6%

SMILES: CCOC(=O)c1ccccc1Nc1cc(C)nc2nc(C)nn12
- growth inhibition [1]: -4.38%
- growth inhibition [2]: 9.16%
- viability increase [3]: -5.14%
- viability [4]: 97.6%
- viability [5]: 93%
- inhibition [6]: 1.52%
- RAM network inhibition [7]: 1.2%
